ChEMBL document CHEMBL4340518, “Synthesis, structure-activity relationship and in vitro pharmacodynamics of A-ring modified caged xanthones in a preclinical model of inflammatory breast cancer” (Eur J Med Chem, 2019)
Active and inactive are the calls of the source. The rule behind the calls is not given here.

Experiments:
Breast carcinoma cell [1] = experiment: Induction of apoptosis in patient derived inflammatory breast cancer cell spheroids assessed as increase in pyknotic nuclei at 2.5 uM incubated for 3 hrs by DAPI staining based fluorescence microscopic analysis; format: functional; settings: Homo sapiens
Summary of the method: (§1)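 Spheroids were embedded in Matrigel plugs (Matrigel:spheroids in medium 2:1) on coverslips and set for 30 min at 37 °C. They were exposed to 2.5 μM or DMSO for 3 h, with brightfield checks of edge loss. Plugs were fixed in 4% PFA 30 min RT, permeabilized with 2% Triton X-100 15 min, and blocked with 3% goat serum 30 min. Staining used Alexa488 anti-Ki67 (1:10) and anti-cPARP (1:100), 4 °C 24 h, then Cy5 anti-rabbit (4 µg/ml), 4 °C 24 h, and DAPI mountant. ApoTome z-stack fluorescence imaging followed.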

Breast carcinoma cell [2] = experiment: Cytotoxicity against patient derived inflammatory breast cancer cell spheroids assessed as increase in spheroid dissolution incubated for 24 hrs by propidium iodide/Acridine orange staining based dual-fluorescence viability assay; format: functional; settings: Homo sapiens
Breast carcinoma cell [3] = experiment: Cytotoxicity against patient derived inflammatory breast cancer cell spheroids assessed as increase in spheroid dissolution at 2.5 uM incubated for 24 hrs by bright field microscopic based Spheroids MARY-X assay; format: functional, Homo sapiens
Summary of the method: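 MARY-X spheroids (40–100 μm) grown in MEM + 10% heat-inactivated FBS, penicillin/streptomycin, 37 °C, 5% CO2. Plated at 30–50 spheroids/well and exposed in replicates to 2.5 μM or DMSO vehicle for 24 h. Brightfield imaging scored deviation from the well-circumscribed spheroid edge, graded as no, low, moderate or complete response.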

Breast carcinoma cell [4] = experiment: Antiproliferative activity against patient derived inflammatory breast cancer cell spheroids assessed as reduction in cell viability at 2.5 uM incubated for 3 hrs by ki-67 staining based fluorescence microscopic analysis; format: functional; settings: Homo sapiens; summary of the method: as §1
Breast carcinoma cell [5] = experiment: Induction of apoptosis in patient derived inflammatory breast cancer cell spheroids assessed as localization of cleaved PARP at 2.5 uM incubated for 3 hrs by c-PARP staining based fluorescence microscopic analysis; format: functional; settings: Homo sapiens; summary of the method: as §1
Breast carcinoma cell [6] = experiment: Induction of apoptosis in patient derived inflammatory breast cancer cell spheroids assessed as increase in loss of well-circumscribed spheroid edge at 2.5 uM incubated for 3 hrs by bright field microscopic analysis; format: functional, cell-based; settings: Homo sapiens; summary of the method: as §1
Breast carcinoma cell [7] = experiment: Cytotoxicity against patient derived inflammatory breast cancer cell spheroids assessed as increase in spheroid dissolution incubated for 24 hrs by bright field microscopic based Spheroids MARY-X assay; format: functional; settings: Homo sapiens
Summary of the method: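 MARY-X spheroids (40–100 μm; MEM, 10% heat-inactivated FBS, antibiotics, 37 °C, 5% CO2) were seeded at 30–50/well. Treated in replicates for 24 h with nine concentrations, 0.25–2.25 μM in 0.25 μM steps made by serial dilution, or DMSO. ImageJ circularity from brightfield images gave dose-response curves, from which IC50 was fitted.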

Breast carcinoma cell [8] = experiment: Potency index, ratio of IC50 for taxol to IC50 for test compound for cytotoxicity against patient derived inflammatory breast cancer cell spheroids assessed as increase in spheroid dissolution incubated for 24 hrs by propidium iodide/Acridine orange staining based dual-fluorescence viability assay; format: functional, Homo sapiens

SMILES	Activity (Breast carcinoma cell [3]) [%]	IC50 (Breast carcinoma cell [7]) [nM]	Activity (Breast carcinoma cell [3]; Homo sapiens)	also measured
CC(C)=CCC12OC(C)(C)C3CC(C=C4C(=O)c5c(O)cccc5OC431)C2=O (centres undefined)	100	510	–	Activity (Breast carcinoma cell [1]): Active; IC50 (Breast carcinoma cell [2]): 660 nM; Activity (Breast carcinoma cell [4]): Active; Activity (Breast carcinoma cell [5]): Active; Activity (Breast carcinoma cell [6]): Active
CC(C)=CCC12OC(C)(C)C3CC(C=C4C(=O)c5c(F)cc(F)cc5OC431)C2=O (centres undefined)	100	1120	–	Activity (Breast carcinoma cell [1]): Active; Activity (Breast carcinoma cell [4]): Active; Activity (Breast carcinoma cell [5]): Active; Activity (Breast carcinoma cell [6]): Active
CC(C)=CCC12OC(C)(C)C3CC(C=C4C(=O)c5ccc(O)cc5OC431)C2=O (centres undefined)	–	–	inactive	–
COCCOCCOCCOc1cccc2c1C(=O)C1=CC3CC4C(C)(C)OC(CC=C(C)C)(C3=O)C14O2 (centres undefined)	–	–	Active	–
COc1ccc(OC)c2c1OC13C(=CC4CC1C(C)(C)OC3(CC=C(C)C)C4=O)C2=O (centres undefined)	–	–	inactive	–
CC(C)=CCC[C@]1(C)C=Cc2c(O)c3c(c(CC=C(C)C)c2O1)O[C@]12C(=C[C@@H]4C[C@H]1C(C)(C)O[C@@]2(C/C=C(/C)C(=O)O)C4=O)C3=O [GAMBOGIC ACID]	–	–	–	IC50 (Breast carcinoma cell [2]): 420 nM; Ratio IC50 (Breast carcinoma cell [8]): 20
CC(C)=CCC12OC(C)(C)C3CC(C=C4C(=O)C5=C(OC431)C(=O)C=CC5=O)C2=O (centres undefined)	–	–	inactive	–
CC(C)=CCC12OC(C)(C)C3CC(C=C4C(=O)c5ccccc5OC431)C2=O (centres undefined)	100	630	–	–
COCOc1cc(O)c2c(c1)OC13C(=CC4CC1C(C)(C)OC3(CC=C(C)C)C4=O)C2=O (centres undefined)	100	380	–	Activity (Breast carcinoma cell [1]): Active; Activity (Breast carcinoma cell [4]): Active; Activity (Breast carcinoma cell [5]): Active; Activity (Breast carcinoma cell [6]): Active
COCCOCCOCCOc1ccc2c(c1)OC13C(=CC4CC1C(C)(C)OC3(CC=C(C)C)C4=O)C2=O (centres undefined)	–	–	Active	–
COCCOCCOCCOc1cc(OCCOCCOCCOC)c2c(c1)OC13C(=CC4CC1C(C)(C)OC3(CC=C(C)C)C4=O)C2=O (centres undefined)	–	–	Active	–
CC(C)=CCC12OC(C)(C)C3CC(C=C4C(=O)c5c(O)cc(O)cc5OC431)C2=O (centres undefined)	–	–	inactive	–
COCCOCCOCCOc1cc(O)c2c(c1)OC13C(=CC4CC1C(C)(C)OC3(CC=C(C)C)C4=O)C2=O (centres undefined)	–	–	Active	–
CC(C)=CCC12OC(C)(C)C3CC4(Oc5cc(F)cc(F)c5C(=O)C4=CC31)C2=O (centres undefined)	100	890	–	–
CC(=O)O[C@H]1C(=O)[C@@]2(C)[C@H]([C@H](OC(=O)c3ccccc3)[C@]3(O)C[C@H](OC(=O)[C@H](O)[C@@H](NC(=O)c4ccccc4)c4ccccc4)C(C)=C1C3(C)C)[C@]1(OC(C)=O)CO[C@@H]1C[C@@H]2O [PACLITAXEL]	–	–	–	IC50 (Breast carcinoma cell [2]): 7800 nM
